Rows were chosen to be rich in hits. Some 3.1% of all compounds tested hit in one or more screens of this group.
GalR3 antagonist: GalR3 antagonists in HEK293 cells, primary screen, cell-based, fluorescence readout; Galanin receptor type 3 (Homo sapiens), O60755; HEK293 GalR3-CNG cAMP membrane potential fluorescence; galR3 body fused to GalR1 C-terminus; inhibition, % at 3 µM; 360,000 tested, 0.44% active;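 active means inhibition above the screen-wide average plus 3 SD, cut at about 13% in these data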;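 further: forskolin and galanin both at EC90 stimulate the cells; cAMP rise reported by CNG channel membrane potential dye signal; 0% = forskolin plus galanin with DMSO and 100% = forskolin alone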
Target sequence (O60755 1-299 limits assumed): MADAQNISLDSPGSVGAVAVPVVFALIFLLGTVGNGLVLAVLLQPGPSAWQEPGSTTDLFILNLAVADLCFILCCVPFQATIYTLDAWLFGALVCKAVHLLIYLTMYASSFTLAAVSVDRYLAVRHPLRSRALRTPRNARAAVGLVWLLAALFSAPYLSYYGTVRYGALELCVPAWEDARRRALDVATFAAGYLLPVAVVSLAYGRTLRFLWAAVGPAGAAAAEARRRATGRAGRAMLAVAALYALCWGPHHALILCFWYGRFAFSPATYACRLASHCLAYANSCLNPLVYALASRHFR
CHO parental Ca: ATP-evoked calcium signal inhibitors, parental CHO, primary screen, counter-screen for OX1R antagonist project, cell-based, fluorescence, Fluo-8 calcium dye; parental CHO-K1, ATP-induced calcium, Fluo-8 fluorescence; inhibition, % at 5.6 µM; 330,000 tested, 0.63% active;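 active means inhibition above that plate's mean sample inhibition plus 3 SD, cut at about 26% in these data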;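 further: 0% = ATP-challenged DMSO wells and 100% = DMSO wells without ATP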
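Test system: parental CHO cells; detection: calcium-sensitive Fluo-8 fluorescence; evaluation: percent inhibition of calcium signal; also added: ATP as calcium-mobilizing challenge; repeats: one well per compound; control set: ATP-challenged DMSO wells low, unchallenged DMSO wells high; compound: single nominal dose of 5.6 µM per compound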
OX1R antag-1: antagonists of human orexin 1 receptor (OX1R); inhibition, % at 6.6 µM; 330,000 tested, 1.8% active; Orexin/Hypocretin receptor type 1 (Homo sapiens), O43613; AID 485270, 2010; OX1R-expressing cells, FRET antagonist read-out; in the data active means inhibition mostly above about 38%, no sharp cut-off; inactive means mostly below about 40%;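 further: 0% = agonist challenge alone and 100% = reference antagonist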
OX1R antag-2: OX1R (HCRTR1) antagonists, primary screen, fluorescence, CHO/OX1R cells, Fluo-8 calcium, orexin A. Orexin/Hypocretin receptor type 1 (Homo sapiens), O43613. 330,000 tested, 0.43% active. inhibition, % at 5 µM. Fluo-8 calcium fluorescence;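 active means inhibition above its plate's threshold, mean inhibition of all tested compounds on the plate plus 3 SD, cut at about 37% in these data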;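 further: 0% = orexin A challenge wells and 100% = SB-334867-A antagonist wells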
GPR7 antag: GPR7 receptor antagonists, primary screen, cell-based, fluorescence, single concentration; GPR7-expressing cells, fluorescence antagonist assay; 290,000 tested, 1.1% active; AID 1861, 2009; inhibition, % at 4.4 µM; Neuropeptides B/W receptor type 1 (Homo sapiens), P48145; in the data active means inhibition above about 16%, passing the limit was not always enough;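 further: cells stimulated with the agonist NPW; 0% = agonist with vehicle and 100% = vehicle without agonist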
Target sequence (P48145 whole entry, looked up): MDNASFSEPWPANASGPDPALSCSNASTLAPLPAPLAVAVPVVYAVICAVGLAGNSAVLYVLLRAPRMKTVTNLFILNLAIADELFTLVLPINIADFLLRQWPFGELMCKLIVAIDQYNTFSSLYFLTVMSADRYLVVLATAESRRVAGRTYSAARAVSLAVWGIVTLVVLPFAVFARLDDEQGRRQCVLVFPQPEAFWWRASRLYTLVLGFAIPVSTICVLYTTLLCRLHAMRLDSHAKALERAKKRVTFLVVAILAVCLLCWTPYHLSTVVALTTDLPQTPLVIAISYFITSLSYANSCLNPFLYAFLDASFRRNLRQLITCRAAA
Numbers without * were called inactive; . = no result given; + = active, no number.

SMILES | GalR3 antagonist | CHO parental Ca | OX1R antag-1 | OX1R antag-2 | GPR7 antag
COc1ccc(N=C2Sc3ccccc3[C@@H]3C[C@H]4[C@H](CON4C)CN23)c(OC)c1 | -8 | . | . | . | .
O=C(CNC(=O)c1ccccc1Cl)OC1CCOC1=O (stereo not given) | 8 | 6 | 15 | -2 | 5
CC(Oc1ccc(Br)cc1)C(=O)Nc1nc(-c2ccccn2)cs1 (stereo not given) | -2 | 35* | 40 | 9 | 1
Cc1ccc([C@@H]2CC=C(C(=O)O)[C@H](c3ccc(Cl)cc3)N2S(=O)(=O)c2ccccc2C)cc1 | -4 | -6 | 49* | 33 | .
CC(=O)c1cccc(CN2CCCC(CCC(=O)NCc3ccc(F)c(F)c3)C2)c1 (stereo not given) | -3 | -20 | 13 | -33 | -9
Cn1c(=O)c2[nH]c(COc3ccc(C(C)(C)C)cc3)nc2n(C)c1=O | . | 54* | 36 | 46* | -17
CC1CCC2(CC1)NC(=O)N(CC(=O)NC(C)c1ccc(F)c(F)c1)C2=O (stereo not given) | -7 | -13 | 7 | -14 | .
Fc1ccc(/C=N/NC(=S)Nc2cccnc2)cc1F | -6 | -11 | 18 | -20 | 3
O=C(NCCO)/C(=C\c1ccc([N+](=O)[O-])o1)NC(=O)c1ccccc1 | 0 | -14 | 65* | -15 | -9
NC(=O)c1nsc(C(=O)N(CC(=O)NC2CCCC2)c2cnc3ccccc3c2)c1N | . | -11 | 13 | -13 | -6
COc1ccc(NC(=O)n2ncc3c(C)cccc32)cc1OC | -11 | -21 | 35* | -29 | -2
O=C1Nc2c(Cl)cc(Cl)cc2C1=O | -3 | . | . | . | .
O=C(NCCc1c[nH]c2ccccc12)C(=O)c1c[nH]c2ccccc12 | -1 | -18 | 12 | -4 | -6
COc1ccc(CNc2ccc3cn[nH]c3c2)c(OC)c1OC | -6 | -7 | 37* | 7 | 4
COc1cc(NC(=O)CSc2nc3c(c(=O)n(C)c(=O)n3C)n2C)cc(OC)c1 | -8 | -5 | 35 | -19 | -4
COc1ccc(-c2cc(C3CCN(c4cc(Cl)nc(N)n4)CC3)[nH]n2)cc1 | -5 | -1 | 10 | -4 | 7
CC1(C)N([O-])c2cc([N+](=O)[O-])ccc2[N+]1=O | -4 | -1 | 53* | 14 | -4
OCCN(CCO)c1ccc2ccccc2c1 | -4 | -6 | 21 | -4 | 7
Cc1ccc2c(CSc3nnnn3C)cc(=O)oc2c1 | 0 | -1 | 62* | -16 | -11
O=C(NC1CCOc2ccccc21)C1CCCC1 (stereo not given) | -7 | -12 | 15 | -15 | -9
CC(C)COc1nc2c(c(=O)n(C)c(=O)n2C)n1C | -10 | -5 | 5 | -17 | +
Cc1nc2cc(-c3ccccc3)nn2c(N)c1-c1ccccc1 | -5 | -14 | 7 | -9 | .
Cc1cnc(NC(=O)c2ccc(-c3ccc([N+](=O)[O-])cc3)o2)s1 | -3 | -7 | 11 | -11 | .
Cc1ccc(CN2CCC(Oc3cccc(C(=O)NCc4cccnc4)c3)CC2)o1 | -1 | -26 | 8 | -22 | 12
COc1ccc(-c2cc(N)n(S(=O)(=O)Cc3ccccc3)n2)c(OC)c1 | 0 | -19 | 61* | 0 | 3
SMILES | GalR3 antagonist | CHO parental Ca | OX1R antag-1 | OX1R antag-2 | GPR7 antag
COc1ccccc1-c1oc2ccccc2c1-c1ccccc1OC | -6 | -21 | 9 | -30 | .
O=C(Nc1ccc([N+](=O)[O-])cn1)c1ccc(Br)o1 | -5 | -10 | 64* | -5 | -2
COc1ccc(NC(=O)COC(=O)C2CC(=O)N(CCc3ccc(OC)c(OC)c3)C2)cc1Cl (stereo not given) | -3 | -15 | 2 | -24 | .
CC(=O)N1C(C)(C)CC(=NOC(=O)c2ccc(C)cc2)CC1(C)C | -7 | -10 | 12 | -22 | 16
COCCCn1c(=N)c(C(=O)NC2CCCCC2)cc2c(=O)n3ccccc3nc21 | -3 | -9 | 76* | -29 | 17
Cc1ccc(S(=O)(=O)CCC(=O)OCC(=O)c2c(N)n(CC(C)C)c(=O)n(C)c2=O)cc1 | -4 | -6 | 15 | -11 | -15
CN1c2ccccc2C(C)(C)[C@]12C=Cc1cc(O)ccc1O2 | -4 | 48* | 5 | 21 | 20
CN(NS(=O)(=O)c1ccc(Br)cc1)c1nc(C(F)(F)F)nc2ccccc12 | -4 | 17 | 63* | -17 | -2
Cc1cc(SCC(=O)N2CCC(c3noc4ccc(F)cc34)CC2)nc2ccccc12 | -7 | -11 | 49* | -27 | -2
CCc1cccc(CC)c1NC(=O)Cn1c(-c2ccccc2Cl)nc2ccccc21 | -1 | -19 | 14 | 2 | 18*
Brc1ccc(CSc2nnc(-c3ccccn3)n2Cc2ccco2)cc1 | -12 | -7 | 10 | 13 | 18*
O=C(Cn1c(=O)oc2ccccc21)NCc1ccco1 | -1 | 4 | 14 | -10 | 18*
CCOC(=O)CC(C)(C)/C(C)=N/Nc1ccc([N+](=O)[O-])cc1[N+](=O)[O-] | -5 | 19 | 54* | -3 | -8
COc1ccc(N(C)S(=O)(=O)c2cccc(C(=O)OCC(=O)NCc3ccccc3OC)c2)cc1 | -3 | 14 | 33 | 2 | 19*
Cc1nc2ccccn2c1C(=O)N/N=C/c1ccc([N+](=O)[O-])o1 | -8 | 7 | 65* | -12 | -14
COCCn1nnnc1C(c1ccc(OC)cc1OC)N1CCN(c2ccccc2F)CC1 (stereo not given) | -3 | -23 | 37 | -14 | 21*
O=C(NN=C1CCCCCCC1)c1ccc2ccccc2n1 | 3 | -18 | 56* | -2 | 0
Cc1oc(-c2ccccc2)cc1C(=O)Nc1ccccc1 | -6 | -27 | 18 | -22 | -1
CC1CCN(CCCNc2cc(NCCO)c([N+](=O)[O-])c3nonc23)CC1 | -11 | 0 | 38* | -2 | -7
Cn1cc(CC(=O)Nc2ccc(Nc3cccnc3)c(Br)c2)c2ccccc21 | 6 | . | . | . | .
CCN(C[C@H]1N[C@@](Cc2ccccc2)(C(=O)OC)[C@H]2C(=O)N(Cc3ccccc3)C(=O)[C@@H]12)C(=O)COc1ccccc1 | -4 | -28 | 10 | -14 | .
Cc1[nH]nc2c1C(c1ccccc1)N(Cc1ccccc1)C2=O (stereo not given) | -4 | . | . | . | .
Cc1nc2ccccc2c2oc(C(=O)Nc3ccc(C(C)C)cc3)cc12 | -2 | -42 | 66* | -16 | -25
CC12CCC(c3c(C(=O)O)nn(-c4ccccc4)c31)C2(C)C (stereo not given) | -10 | -4 | 41* | 17 | -5
COc1ccc(OCCSc2nnc(Cc3cccc4ccccc34)n2N)cc1 | -6 | -23 | 13 | -28 | -5

Compound activity: PubChem BioAssay, The Scripps Research Institute Molecular Screening Center
